{
  "source": "paper PMC12363949",
  "about": "(bioRxiv, 2025)",
  "key": {"Pf20S β1": {"target": "Pf20S β1 (Plasmodium falciparum, UniProt Q8I0U7+Q8I6T3)", "sequence (Q8I0U7 31-282)": "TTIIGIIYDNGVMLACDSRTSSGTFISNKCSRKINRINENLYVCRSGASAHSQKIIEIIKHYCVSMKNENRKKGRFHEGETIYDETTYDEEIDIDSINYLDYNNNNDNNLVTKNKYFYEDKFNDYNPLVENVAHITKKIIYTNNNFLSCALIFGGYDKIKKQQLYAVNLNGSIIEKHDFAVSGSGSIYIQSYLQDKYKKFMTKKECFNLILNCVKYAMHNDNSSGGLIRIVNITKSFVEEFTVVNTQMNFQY", "sequence (Q8I6T3 42-270)": "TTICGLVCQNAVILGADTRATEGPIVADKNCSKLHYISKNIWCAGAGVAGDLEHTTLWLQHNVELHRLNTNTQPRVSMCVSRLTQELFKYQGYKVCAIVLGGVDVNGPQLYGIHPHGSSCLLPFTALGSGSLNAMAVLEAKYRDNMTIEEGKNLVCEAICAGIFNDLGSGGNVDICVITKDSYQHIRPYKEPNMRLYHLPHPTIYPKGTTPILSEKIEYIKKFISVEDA", "sequence (Q06323 whole entry partner)": "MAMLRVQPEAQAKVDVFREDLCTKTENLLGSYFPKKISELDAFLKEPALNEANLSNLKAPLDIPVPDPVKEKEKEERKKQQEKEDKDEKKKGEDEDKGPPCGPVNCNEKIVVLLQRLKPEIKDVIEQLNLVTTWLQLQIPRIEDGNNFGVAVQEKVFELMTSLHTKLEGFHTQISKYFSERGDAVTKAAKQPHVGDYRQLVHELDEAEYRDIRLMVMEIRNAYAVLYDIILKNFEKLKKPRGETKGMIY", "assay": "Pf20S β1 subunit activity/inhibition assay, fluorogenic substrate Ac-nPnD-amc", "format": "biochemical"}, "Pf20S β2": {"target": "Pf20S β2 (Plasmodium falciparum, UniProt Q8I261+Q8I6T3)", "sequence (Q8I6T3 42-270)": "as the sequence (Q8I6T3 42-270) above", "sequence (Q8I261 1-218)": "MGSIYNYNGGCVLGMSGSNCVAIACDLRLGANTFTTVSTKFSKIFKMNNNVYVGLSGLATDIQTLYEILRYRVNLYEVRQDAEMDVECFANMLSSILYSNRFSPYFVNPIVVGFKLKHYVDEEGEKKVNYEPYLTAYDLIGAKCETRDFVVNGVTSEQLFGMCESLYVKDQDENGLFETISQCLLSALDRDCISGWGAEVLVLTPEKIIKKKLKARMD", "sequence (Q06323 whole entry partner)": "as the sequence (Q06323 whole entry partner) above", "assay": "Pf20S β2 subunit activity/inhibition assay, fluorogenic substrate Z-VLR-amc", "format": "biochemical"}, "Pf20S β5": {"target": "Pf20S β5 (Plasmodium falciparum, UniProt A0A5K1K7U1+Q8IJT1)", "sequence (Q8IJT1 61-271)": "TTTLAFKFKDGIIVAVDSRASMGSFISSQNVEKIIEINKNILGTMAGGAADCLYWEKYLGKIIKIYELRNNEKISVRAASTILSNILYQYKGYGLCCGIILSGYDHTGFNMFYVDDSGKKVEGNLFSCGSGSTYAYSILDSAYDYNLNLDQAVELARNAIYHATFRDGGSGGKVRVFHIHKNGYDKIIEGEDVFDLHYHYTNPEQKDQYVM", "sequence (A0A5K1K7U1 29-240)": "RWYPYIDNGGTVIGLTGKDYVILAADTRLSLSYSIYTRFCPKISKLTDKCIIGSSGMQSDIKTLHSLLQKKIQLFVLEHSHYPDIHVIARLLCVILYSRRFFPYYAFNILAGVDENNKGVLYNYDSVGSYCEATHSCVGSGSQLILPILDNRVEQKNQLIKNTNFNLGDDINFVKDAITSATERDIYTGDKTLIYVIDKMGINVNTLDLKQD", "sequence (Q06323 whole entry partner)": "as the sequence (Q06323 whole entry partner) above", "assay": "Pf20S β5 subunit activity/inhibition assay, fluorogenic substrate Ac-FNKL-amc", "format": "biochemical", "conditions": "200 nM PA28α"}, "Pf20S β2 subunit": {"tested_on": "Pf20S β2 subunit", "assay": "Gel-based competition with activity-based probe Me4BodipyFL-Ahx3Leu3VS, β2 band", "format": "biochemical, Plasmodium falciparum", "conditions": "preincubation of recombinant Pf20S with inhibitor before probe; denaturing gel", "procedure,_shortened": "(§1)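 Baculovirus-expressed Pf20S from Sf9 cells, purified by Streptactin affinity and size exclusion, preincubated with test compound. Then 2 μM Me4BodipyFL-Ahx3Leu3VS added, 16 h at room temperature. Samples heated 5 min at 99°C in LDS buffer with 250 μM DTT, run on 12% Bis-Tris gel in MOPS SDS buffer at 120 V. Imaged at 470 nm excitation / 530 nm emission; bands quantified densitometrically.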"}, "Pf20S β5 subunit": {"tested_on": "Pf20S β5 subunit", "assay": "Gel-based competition with activity-based probe Me4BodipyFL-Ahx3Leu3VS, β5 band", "format": "biochemical, Plasmodium falciparum", "conditions": "preincubation of recombinant Pf20S with inhibitor before probe; denaturing gel", "procedure,_shortened": "as §1"}, "c20S β2": {"target": "c20S β2 (Homo sapiens, UniProt P49720+Q99436)", "assay": "Human c20S β2 inhibition assay, fluorogenic substrate Z-VLR-amc", "format": "biochemical"}, "[1]": {"target": "incorrectly assembled half-Pf20S (immature half proteasome with Ump1) (Plasmodium falciparum) (UniProt Q8I6T3)", "assay": "cryo-EM structure"}},
  "data": [
    {"compound": "PA28α: human proteasome activator subunit 1 alpha, produced recombinantly in E. coli", "values": [
      {"measurement": "increase of Pf20S β1 subunit activity", "setting": "Pf20S β1; 200 nM PA28α, Ac-nPnD-amc", "value": 4, "unit": "fold"},
      {"measurement": "increase of Pf20S β2 subunit activity", "setting": "Pf20S β2; 200 nM PA28α, Z-VLR-amc", "value": 2, "unit": "fold"},
      {"measurement": "increase of Pf20S β5 subunit activity", "setting": "Pf20S β5", "value": 8, "unit": "fold"}
    ]},
    {"compound": "C[C@@]12OC(=O)[C@]1([C@@H](O)[C@@H]1C=CCCC1)NC(=O)[C@@H]2CCCl", "note": "[Marizomib]", "values": [
      {"measurement": "effect on probe labeling of β2 (upper, 25 kDa) band", "setting": "Pf20S β2 subunit", "value": "eliminated the labeling of both bands"},
      {"measurement": "inhibition of Pf20S-mediated cleavage of Ac-nPnD-amc (β1 activity)", "setting": "Pf20S β1; time-course, Fig. 3b", "value": "inhibited"},
      {"measurement": "effect on probe labeling of β5 (lower, 23 kDa) band", "setting": "Pf20S β5 subunit", "value": "eliminated the labeling of both bands"},
      {"measurement": "IC50", "setting": "c20S β2", "value": "~300", "unit": "nM"}
    ]},
    {"compound": "Ac-Phe-Arg-Ser-Arg-epoxyketone [FRSR-ek]", "values": [
      {"measurement": "inhibition of Pf20S activity with Z-VLR-amc (β2 substrate)", "setting": "Pf20S β2; Fig. S4", "value": "effectively inhibited"}
    ]},
    {"compound": "incorrectly assembled half-Pf20S (immature half proteasome with Ump1) (from UniProt Q8I6T3 1-270; Q8IJT1 1-271; Q7K6A9 1-265) (complex)", "values": [
      {"measurement": "stoichiometry N", "setting": "[1]", "value": 2}
    ]}
  ]
}
